From ChEMBL document CHEMBL1131198, “From micromolar to nanomolar affinity: a systematic approach to identify the binding site of CGRP at the human calcitonin gene-related peptide 1 receptor” (J Med Chem, 1998)
Numbered stars: 1 amine (or outer) side, 2 acyl side, 3 side chain; on linkers, the order of the positions; unused ones are H or OH. Square brackets hold non-standard residues; d marks the D form. Peptide text beside a SMILES is read from it. X1 = O=C(C1(c2ccccc2)CC1CN[*:1])[*:2]; X2 = O=C(C1CC1CN[*:1])[*:2]; Aib = CC(C)(N)C(=O)O

Target: Calcitonin gene-related peptide type 1 receptor (Homo sapiens, UniProt O60894+Q16602)
Experiment: CGRP1 receptor affinity on human neuroblastoma cells SK-N-MC, which selectively express the human CGRP1 receptor.
Summary of the method: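 SK-N-MC membranes (cells grown in DMEM, detached with PBS/0.02% EDTA, homogenized, pellet in Tris buffer pH 7.40 with 1% BSA, 0.1% bacitracin, stored -80 °C) diluted 1:10 in assay buffer (50 mM Tris, 150 mM NaCl, 5 mM MgCl2, 1 mM EDTA, pH 7.40).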

Calcitonin gene-related peptide type 1 receptor, sequence (Q16602 whole entry, one chain of several): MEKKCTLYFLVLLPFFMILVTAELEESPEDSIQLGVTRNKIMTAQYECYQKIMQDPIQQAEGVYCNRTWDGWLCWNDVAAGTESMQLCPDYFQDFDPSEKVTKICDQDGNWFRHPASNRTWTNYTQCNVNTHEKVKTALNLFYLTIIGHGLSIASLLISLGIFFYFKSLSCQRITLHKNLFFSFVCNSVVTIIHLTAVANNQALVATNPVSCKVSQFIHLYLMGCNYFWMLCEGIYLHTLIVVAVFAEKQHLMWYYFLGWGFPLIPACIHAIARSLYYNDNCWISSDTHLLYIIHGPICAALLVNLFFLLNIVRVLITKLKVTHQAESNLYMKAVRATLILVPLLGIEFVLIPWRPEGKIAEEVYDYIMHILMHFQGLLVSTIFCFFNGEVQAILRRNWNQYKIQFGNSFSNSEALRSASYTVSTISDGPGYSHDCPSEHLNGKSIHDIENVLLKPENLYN

Compound	IC50
CC(C)[C@H](NC(=O)[C@H](CC(=O)O)NC(=O)[C@@H](NC(=O)[C@@H]1CCCN1C(=O)[C@@H](NC(=O)[C@@H](N)Cc1ccccc1)C(C)C)[C@@H](C)O)C(=O)NCC(=O)N1CCCC[C@H]1C(=O)N[C@@H](Cc1ccccc1)C(=O)N[C@@H](C)C(=O)N[C@@H](Cc1ccccc1)C(=O)O	0.91 µM
CC(C)[C@H](NC(=O)[C@H](CC(=O)O)NC(=O)[C@@H](NC(=O)[C@@H]1CCCN1C(=O)[C@@H](NC(=O)[C@@H](N)Cc1ccccc1)C(C)C)[C@@H](C)O)C(=O)NCC(=O)N1CCC[C@H]1C(=O)N[C@@H](Cc1ccccc1)C(=O)N[C@@H](C)C(=O)N[C@@H](Cc1ccccc1)C(=O)O	0.029 µM
CC(C)[C@H](NC(=O)[C@H](CC(N)=O)NC(=O)[C@@H](NC(=O)[C@@H]1CCCN1C(=O)[C@@H](NC(=O)[C@@H](N)Cc1ccc(O)cc1)C(C)C)[C@@H](C)O)C(=O)NCC(=O)N[C@@H](CO)C(=O)N[C@@H](CCC(=O)O)C(=O)N[C@H](C)C(=O)N[C@@H](Cc1ccccc1)C(=O)O	> 100 µM
CC(C)[C@H](NC(=O)[C@H](CC(N)=O)NC(=O)[C@@H](NC(=O)[C@@H]1CCCN1C(=O)[C@@H](NC(=O)[C@@H](N)Cc1ccc(O)cc1)C(C)C)[C@@H](C)O)C(=O)NCC(=O)N[C@H](CO)C(=O)N[C@@H](CCC(=O)O)C(=O)N[C@@H](C)C(=O)N[C@@H](Cc1ccccc1)C(=O)O	> 100 µM
CC(C)[C@H](NC(=O)[C@H](CC(N)=O)NC(=O)[C@@H](NC(=O)[C@@H]1CCCN1C(=O)[C@@H](NC(=O)[C@@H](N)Cc1ccc(O)cc1)C(C)C)[C@@H](C)O)C(=O)NCC(=O)N[C@@H](CO)C(=O)N[C@@H](CCC(=O)O)C(=O)N[C@@H](C)C(=O)N[C@@H](Cc1ccccc1)C(=O)O	3 µM
CC(C)[C@H](NC(=O)[C@H](CC(=O)O)NC(=O)[C@@H](NC(=O)[C@@H]1CCCN1C(=O)[C@@H](NC(=O)[C@@H](N)Cc1ccccc1)C(C)C)[C@@H](C)O)C(=O)NCC(=O)NCC1CC1C(=O)N[C@@H](Cc1ccccc1)C(=O)N[C@@H](C)C(=O)N[C@@H](Cc1ccccc1)C(=O)O (stereo partly specified) (H-FVPTDVG[X2]FAF-OH)	> 3 µM

Next, values leading:

IC50	Compound
> 100 µM	CC(C)[C@H](NC(=O)[C@@H](CC(N)=O)NC(=O)[C@@H](NC(=O)[C@@H]1CCCN1C(=O)[C@@H](NC(=O)[C@@H](N)Cc1ccc(O)cc1)C(C)C)[C@@H](C)O)C(=O)NCC(=O)N[C@@H](CO)C(=O)N[C@@H](CCC(=O)O)C(=O)N[C@@H](C)C(=O)N[C@@H](Cc1ccccc1)C(=O)O
0.62 µM	CC(C)[C@H](NC(=O)[C@H](CC(=O)O)NC(=O)[C@@H](NC(=O)[C@@H]1CCCN1C(=O)[C@@H](NC(=O)[C@@H](N)Cc1ccccc1)C(C)C)[C@@H](C)O)C(=O)NCC(=O)N1C[C@H](O)C[C@H]1C(=O)N[C@@H](Cc1ccccc1)C(=O)N[C@@H](C)C(=O)N[C@@H](Cc1ccccc1)C(=O)O
80 µM	CC(C)[C@H](NC(=O)[C@H](CC(N)=O)NC(=O)[C@@H](NC(=O)[C@@H]1CCCN1C(=O)[C@@H](NC(=O)[C@H](N)Cc1ccc(O)cc1)C(C)C)[C@@H](C)O)C(=O)NCC(=O)N[C@@H](CO)C(=O)N[C@@H](CCC(=O)O)C(=O)N[C@@H](C)C(=O)N[C@@H](Cc1ccccc1)C(=O)O
0.17 µM	CC(C)[C@H](NC(=O)[C@H](CC(=O)O)NC(=O)[C@@H](NC(=O)[C@@H]1CCCN1C(=O)[C@@H](NC(=O)[C@@H](N)Cc1ccccc1)C(C)C)[C@@H](C)O)C(=O)NCC(=O)NC(C)(C)C(=O)N[C@@H](Cc1ccccc1)C(=O)N[C@@H](C)C(=O)N[C@@H](Cc1ccccc1)C(=O)O (H-FVPTDVG[Aib]FAF-OH)
> 3 µM	CC(C)[C@H](NC(=O)[C@H](CC(=O)O)NC(=O)[C@@H](NC(=O)[C@@H]1CCCN1C(=O)[C@@H](NC(=O)[C@@H](N)Cc1ccccc1)C(C)C)[C@@H](C)O)C(=O)NCC(=O)NCC1CC1(C(=O)N[C@@H](Cc1ccccc1)C(=O)N[C@@H](C)C(=O)N[C@@H](Cc1ccccc1)C(=O)O)c1ccccc1 (stereo partly specified) (H-FVPTDVG[X1]FAF-OH)
